Molecules are shown by their SMILES.

A short description of the first assay: Inhibition of recombinant Plasmodium falciparum M1 aminopeptidase using H-Leu-NHMec as substrate preincubated for 10 mins followed by addition of substrate by spectrofluorimetric analysis. In a few lines: (§1)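 E. coli-expressed enzymes, purified by Ni-NTA and size exclusion. Preincubation 10 min at 37°C with inhibitor: M1 in 100 mM Tris pH 8.0; M17 in 50 mM Tris pH 8.0, 2 mM CoCl2. Substrate H-Leu-NHMec kept below Km. Fluorescence ex 355/em 460 nm followed to steady-state velocity. Inhibitor range 500pM–500 μM. Ki from Dixon plots (1/V vs [I]).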
In general, Ki refers to a dissociation constant, usually derived from enzyme kinetics or from competition with a known ligand. As to `CC(C)(C)OC(=O)NC(C(=O)NO)c1ccc(-c2ccc(F)cc2)cc1` (stereo not drawn), the Ki came out at 100 µM.
Regarding `CC(C)(C)OC(=O)NC(C(=O)NO)c1ccc(-c2ccccc2)cc1` (stereo not drawn), the Ki stood at 37 µM.
As for `CC(C)(C)C(=O)NC(Cc1ccc(-c2ccccc2)cc1)C(=O)NO` (stereo not drawn), the inhibition constant Ki came to 27 µM.
Still for that read-out and setting: next, `CC(C)(C)OC(=O)NC(Cc1ccc(F)cc1)C(=O)NO` (stereo not drawn): 18 µM; `CC(C)(C)OC(=O)NC(C(=O)NO)c1ccc(-c2ccncc2)cc1` (stereo not drawn): 0.91 µM; `CC(C)(C)OC(=O)NC(C(=O)NO)c1ccc(-c2ccc(C(F)(F)F)cc2)cc1` (stereo not drawn): over 500 µM.
Take `CC(C)(C)OC(=O)NC(C(=O)NO)c1ccc(F)cc1` (stereo not drawn): the inhibitory constant (Ki) turned out to be 5.3 µM.
Still for that read-out and setting: next, `CC(C)(C)OC(=O)NC(Cc1ccc(I)cc1)C(=O)NO` (stereo not drawn): 4.3 µM; `CC(C)(C)OC(=O)NC(C(=O)NO)c1ccc(-c2ccsc2)cc1` (stereo not drawn): 20 µM; `CC(C)(C)OC(=O)NC(C(=O)NO)c1ccc(-c2cccnc2)cc1` (stereo not drawn): 1.1 µM.
Still for that read-out and setting: next, `CC(C)(C)C(=O)NC(Cc1ccc(Br)cc1)C(=O)NO` (stereo not drawn): 87 µM; `CC(C)(C)OC(=O)NC(C(=O)NO)c1ccc(-c2cccc(F)c2)cc1` (stereo not drawn): 0.95 µM; `Cn1cc(-c2ccc(CC(NC(=O)C(C)(C)C)C(=O)NO)cc2)cn1` (stereo not drawn): 39 µM.
Regarding `Cn1cc(-c2ccc(CC(NC(=O)OC(C)(C)C)C(=O)NO)cc2)cn1` (stereo not drawn), the Ki was determined as 120 µM.
The same measure, in the same setting: next, `CC(C)(C)C(=O)NC(Cc1ccc(F)cc1)C(=O)NO` (stereo not drawn): 63 µM; `CC(C)(C)C(=O)NC(Cc1ccc(I)cc1)C(=O)NO` (stereo not drawn): 15 µM; `CC(C)(C)OC(=O)NC(C(=O)NO)c1ccc(-c2cccc(C(F)(F)F)c2)cc1` (stereo not drawn): 2.9 µM.
As for `Cn1cc(-c2ccc(C(NC(=O)C(C)(C)C)C(=O)NO)cc2)cn1` (stereo not drawn), the Ki was found to be 11 µM.
As for `CC(C)(C)OC(=O)NC(Cc1ccc(Br)cc1)C(=O)NO` (stereo not drawn), the Ki worked out at 39 µM.

A further assay in a line: Inhibition of recombinant Plasmodium falciparum M17 aminopeptidase using H-Leu-NHMec as substrate preincubated for 10 mins followed by addition of substrate by spectrofluorimetric analysis. In a few lines: as §1
For `CC(C)(C)OC(=O)NC(C(=O)NO)c1ccc(-c2ccc(F)cc2)cc1` (stereo not drawn), the inhibition constant (Ki) amounted to 74 nM.
With `CC(C)(C)OC(=O)NC(C(=O)NO)c1ccc(-c2ccccc2)cc1` (stereo not drawn), the Ki was 55 nM.
Still for that read-out and setting: next, `CC(C)(C)C(=O)NC(Cc1ccc(-c2ccccc2)cc1)C(=O)NO` (stereo not drawn): 650 nM; `CC(C)(C)OC(=O)NC(Cc1ccc(F)cc1)C(=O)NO` (stereo not drawn): 2800 nM; `CC(C)(C)OC(=O)NC(C(=O)NO)c1ccc(-c2ccncc2)cc1` (stereo not drawn): 540 nM.
On to `CC(C)(C)OC(=O)NC(C(=O)NO)c1ccc(-c2ccc(C(F)(F)F)cc2)cc1` (stereo not drawn), for which the inhibitory constant (Ki) came out at 470 nM.
With `CC(C)(C)OC(=O)NC(C(=O)NO)c1ccc(F)cc1` (stereo not drawn), the Ki came to 1700 nM.
`CC(C)(C)OC(=O)NC(Cc1ccc(I)cc1)C(=O)NO` (stereo not drawn): the Ki is 21000 nM.
The same measure, in the same setting: next, `CC(C)(C)OC(=O)NC(C(=O)NO)c1ccc(-c2ccsc2)cc1` (stereo not drawn): 64 nM; `CC(C)(C)OC(=O)NC(C(=O)NO)c1ccc(-c2cccnc2)cc1` (stereo not drawn): 220 nM; `CC(C)(C)C(=O)NC(Cc1ccc(Br)cc1)C(=O)NO` (stereo not drawn): 420 nM.
In the case of `CC(C)(C)OC(=O)NC(C(=O)NO)c1ccc(-c2cccc(F)c2)cc1` (stereo not drawn), the Ki amounted to 130 nM.
Still for that read-out and setting: next, `Cn1cc(-c2ccc(CC(NC(=O)C(C)(C)C)C(=O)NO)cc2)cn1` (stereo not drawn): 740 nM; `Cn1cc(-c2ccc(CC(NC(=O)OC(C)(C)C)C(=O)NO)cc2)cn1` (stereo not drawn): 14000 nM; `CC(C)(C)C(=O)NC(Cc1ccc(F)cc1)C(=O)NO` (stereo not drawn): 37 nM.
As to `CC(C)(C)C(=O)NC(Cc1ccc(I)cc1)C(=O)NO` (stereo not drawn), the Ki stood at 16 nM.
`CC(C)(C)OC(=O)NC(C(=O)NO)c1ccc(-c2cccc(C(F)(F)F)c2)cc1` (stereo not drawn): the Ki was 140 nM.
Take `Cn1cc(-c2ccc(C(NC(=O)C(C)(C)C)C(=O)NO)cc2)cn1` (stereo not drawn): the Ki is 7.2 nM.
As for `CC(C)(C)OC(=O)NC(Cc1ccc(Br)cc1)C(=O)NO` (stereo not drawn), the inhibition constant Ki was determined as 7700 nM.

These data come from ChEMBL document CHEMBL3763022, “Potent dual inhibitors of Plasmodium falciparum M1 and M17 aminopeptidases through optimization of S1 pocket interactions” (Eur J Med Chem, 2016).
